Laboratory results as given in ChEMBL document CHEMBL5356951, “Semisynthetic polymyxins with potent antibacterial activity and reduced kidney cell toxicity” (RSC Med Chem, 2023).
Values after ≈ are worked out from the molar mass of the structure shown.

What was measured:
Format in all cases: functional
Klebsiella pneumoniae [1] = test: Antibacterial activity against Klebsiella pneumoniae JS-123 assessed as bacterial growth inhibition by broth microdilution assay
In short: (§1)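 Broth microdilution. Bacteria from glycerol stocks were grown overnight on blood agar at 37 °C, then colonies were suspended in TSB and grown to OD600 0.5. Compounds were dissolved in DMSO at 6.4 mg mL−1 (stock) and serially diluted in CAMHB (Mg2+ 12.5, Ca2+ 20 μg mL−1) in polypropylene plates. Inoculum was 10^6 CFU mL−1 final, incubated at 37 °C. MIC = lowest concentration without visible growth; values consistent across at least triplicate experiments.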

Pseudomonas aeruginosa [2] = test: Antibacterial activity against Pseudomonas aeruginosa NRZ 08418 assessed as bacterial growth inhibition by broth microdilution assay; in short: as §1
Klebsiella pneumoniae [3] = test: Antibacterial activity against Klebsiella pneumoniae NCTC 13443 assessed as bacterial growth inhibition by broth microdilution assay; in short: as §1
Escherichia coli [4] = test: Antibacterial activity against Escherichia coli ATCC 25922 assessed as bacterial growth inhibition by broth microdilution assay; in short: as §1
Pseudomonas aeruginosa [5] = test: Antibacterial activity against Pseudomonas aeruginosa ATCC 27853 assessed as bacterial growth inhibition by broth microdilution assay; in short: as §1
Acinetobacter baumannii [6] = test: Antibacterial activity against Acinetobacter baumannii ATCC 19606 assessed as bacterial growth inhibition by broth microdilution assay
In short: (§2)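 Broth microdilution MIC. Strains grown overnight on blood agar at 37 °C, colonies suspended in TSB and grown to OD600 0.5. Compounds dissolved in DMSO (6.4 mg mL−1 stock), diluted serially in CAMHB (12.5 μg mL−1 Mg2+, 20 μg mL−1 Ca2+) on polypropylene plates. Final inoculum 10^6 CFU mL−1, 37 °C under gas-permeable membrane. MIC is the lowest concentration with no visible growth, consistent across at least triplicate experiments.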

Acinetobacter baumannii [7] = test: Antibacterial activity against Acinetobacter baumannii ATCC 17978 assessed as bacterial growth inhibition by broth microdilution assay; in short: as §2
Acinetobacter baumannii [8] = test: Antibacterial activity against multidrug-resistant Acinetobacter baumannii assessed as bacterial growth inhibition by broth microdilution assay; in short: as §2
Escherichia coli [9] = test: Antibacterial activity against multidrug-resistant Escherichia coli NCTC 13846 assessed as bacterial growth inhibition by broth microdilution assay; in short: as §2
Klebsiella pneumoniae [10] = test: Antibacterial activity against Klebsiella pneumoniae ATCC 13883 assessed as bacterial growth inhibition by broth microdilution assay; in short: as §1
Pseudomonas aeruginosa [11] = test: Antibacterial activity against Pseudomonas aeruginosa NRZ 03961 assessed as bacterial growth inhibition by broth microdilution assay; in short: as §1
Acinetobacter baumannii [12] = test: Antibacterial activity against Acinetobacter baumannii 2018-006 assessed as bacterial growth inhibition by broth microdilution assay; in short: as §2
Escherichia coli [13] = test: Antibacterial activity against Escherichia coli 1313 assessed as bacterial growth inhibition by broth microdilution assay; in short: as §1

Row | Structure (SMILES) | MIC (Klebsiella pneumoniae [1]) [µg/mL] | MIC (Pseudomonas aeruginosa [2]) [µg/mL] | MIC (Klebsiella pneumoniae [3]) [µg/mL] | MIC (Escherichia coli [4]) [µg/mL] | MIC (Pseudomonas aeruginosa [5]) [µg/mL] | MIC (Acinetobacter baumannii [6]) [µg/mL] | MIC (Acinetobacter baumannii [7]) [µg/mL] | MIC (Acinetobacter baumannii [8]) [µg/mL] | MIC (Escherichia coli [9]) [µg/mL] | MIC (Klebsiella pneumoniae [10]) [µg/mL] | MIC (Pseudomonas aeruginosa [11]) [µg/mL] | MIC (Acinetobacter baumannii [12]) [µg/mL] | MIC (Escherichia coli [13]) [µg/mL]
1 | CC(C)C[C@@H]1NC(=O)[C@@H](Cc2ccccc2)NC(=O)[C@H](CCN)NC(=O)[C@@H](NC(=O)[C@H](CN)NC(=O)[C@@H](NC(=O)[C@H](N)CSSCc2cccc(Cl)c2)[C@@H](C)O)CCNC(=O)[C@H]([C@@H](C)O)NC(=O)[C@H](CCN)NC(=O)[C@H](CCN)NC1=O | 0.5 (≈ 0.414 µM) | 2 (≈ 1.65 µM) | 2 (≈ 1.65 µM) | 2 (≈ 1.65 µM) | 4 (≈ 3.31 µM) | 0.5 (≈ 0.414 µM) | ≤ 0.25 | 8 (≈ 6.62 µM) | 2 (≈ 1.65 µM) | 0.5 (≈ 0.414 µM) | 2 (≈ 1.65 µM) | 2 (≈ 1.65 µM) | ≤ 0.125
2 | CC(C)C[C@@H]1NC(=O)[C@@H](Cc2ccccc2)NC(=O)[C@H](CCN)NC(=O)[C@@H](NC(=O)[C@@H](CO)NC(=O)[C@@H](NC(=O)[C@H](N)CSSCc2cccc(Cl)c2)[C@@H](C)O)CCNC(=O)[C@H]([C@@H](C)O)NC(=O)[C@H](CCN)NC(=O)[C@H](CCN)NC1=O | 0.25 (≈ 0.207 µM) | 4 (≈ 3.31 µM) | 0.5 (≈ 0.413 µM) | 2 (≈ 1.65 µM) | 4 (≈ 3.31 µM) | 0.5 (≈ 0.413 µM) | 0.5 (≈ 0.413 µM) | 0.5 (≈ 0.413 µM) | 8 (≈ 6.61 µM) | 1 (≈ 0.827 µM) | 8 (≈ 6.61 µM) | 0.5 (≈ 0.413 µM) | 0.5 (≈ 0.413 µM)
3 | CC(C)C[C@@H]1NC(=O)[C@@H](Cc2ccccc2)NC(=O)[C@H](CCN)NC(=O)[C@@H](NC(=O)[C@@H](CN)NC(=O)[C@@H](NC(=O)[C@H](N)CSSCc2cccc(Cl)c2)[C@@H](C)O)CCNC(=O)[C@H]([C@@H](C)O)NC(=O)[C@H](CCN)NC(=O)[C@H](CCN)NC1=O | 2 (≈ 1.65 µM) | 0.5 (≈ 0.414 µM) | 8 (≈ 6.62 µM) | 2 (≈ 1.65 µM) | 1 (≈ 0.827 µM) | 0.5 (≈ 0.414 µM) | 0.5 (≈ 0.414 µM) | 0.5 (≈ 0.414 µM) | 16 (≈ 13.2 µM) | 0.5 (≈ 0.414 µM) | 2 (≈ 1.65 µM) | 0.5 (≈ 0.414 µM) | 0.5 (≈ 0.414 µM)
4 | CC(C)C[C@@H]1NC(=O)[C@@H](Cc2ccccc2)NC(=O)[C@H](CCN)NC(=O)[C@@H](NC(=O)CNC(=O)[C@@H](NC(=O)[C@H](N)CSSCCC2CCCCC2)[C@@H](C)O)CCNC(=O)[C@H]([C@@H](C)O)NC(=O)[C@H](CCN)NC(=O)[C@H](CCN)NC1=O | 0.5 (≈ 0.429 µM) | 2 (≈ 1.72 µM) | 1 (≈ 0.858 µM) | 2 (≈ 1.72 µM) | 2 (≈ 1.72 µM) | 0.5 (≈ 0.429 µM) | 0.5 (≈ 0.429 µM) | 1 (≈ 0.858 µM) | 8 (≈ 6.86 µM) | 1 (≈ 0.858 µM) | 4 (≈ 3.43 µM) | 0.5 (≈ 0.429 µM) | 0.5 (≈ 0.429 µM)
5 | CC(C)C[C@@H]1NC(=O)[C@@H](Cc2ccccc2)NC(=O)[C@H](CCN)NC(=O)[C@@H](NC(=O)[C@@H](CCN)NC(=O)[C@@H](NC(=O)[C@H](N)CSSCc2cccc(Cl)c2)[C@@H](C)O)CCNC(=O)[C@H]([C@@H](C)O)NC(=O)[C@H](CCN)NC(=O)[C@H](CCN)NC1=O | 0.5 (≈ 0.409 µM) | 2 (≈ 1.64 µM) | 0.5 (≈ 0.409 µM) | 2 (≈ 1.64 µM) | 2 (≈ 1.64 µM) | 0.5 (≈ 0.409 µM) | 1 (≈ 0.818 µM) | 1 (≈ 0.818 µM) | 4 (≈ 3.27 µM) | 1 (≈ 0.818 µM) | 2 (≈ 1.64 µM) | 0.5 (≈ 0.409 µM) | 0.5 (≈ 0.409 µM)
6 | CC(C)CCSSC[C@@H](N)C(=O)N[C@H](C(=O)N[C@H](CO)C(=O)N[C@H]1CCNC(=O)[C@H]([C@@H](C)O)NC(=O)[C@H](CCN)NC(=O)[C@H](CCN)NC(=O)[C@H](CC(C)C)NC(=O)[C@@H](Cc2ccccc2)NC(=O)[C@H](CCN)NC1=O)[C@@H](C)O | 0.5 (≈ 0.433 µM) | 8 (≈ 6.92 µM) | 1 (≈ 0.865 µM) | 2 (≈ 1.73 µM) | 4 (≈ 3.46 µM) | 0.25 (≈ 0.216 µM) | 0.25 (≈ 0.216 µM) | 0.5 (≈ 0.433 µM) | 16 (≈ 13.8 µM) | 0.5 (≈ 0.433 µM) | 8 (≈ 6.92 µM) | 0.5 (≈ 0.433 µM) | 0.5 (≈ 0.433 µM)
7 | CC(C)C[C@@H]1NC(=O)[C@@H](Cc2ccccc2)NC(=O)[C@H](CCN)NC(=O)[C@@H](NC(=O)[C@@H](CN)NC(=O)[C@@H](NC(=O)[C@H](N)CSSCCC2CCCCC2)[C@@H](C)O)CCNC(=O)[C@H]([C@@H](C)O)NC(=O)[C@H](CCN)NC(=O)[C@H](CCN)NC1=O | 1 (≈ 0.837 µM) | 2 (≈ 1.67 µM) | 1 (≈ 0.837 µM) | 2 (≈ 1.67 µM) | 2 (≈ 1.67 µM) | 0.5 (≈ 0.419 µM) | 1 (≈ 0.837 µM) | 1 (≈ 0.837 µM) | 4 (≈ 3.35 µM) | 1 (≈ 0.837 µM) | 2 (≈ 1.67 µM) | 0.5 (≈ 0.419 µM) | 0.5 (≈ 0.419 µM)
